Measurements published in ChEMBL document CHEMBL2346641, “Discovery of disubstituted piperidines and homopiperidines as potent dual NK1 receptor antagonists-serotonin reuptake transporter inhibitors for the treatment of depression” (Bioorg Med Chem, 2013).
Activity calls are given as the source filed them.

Columns and labels:
[1] = target: 5-hydroxytryptamine receptor 1B (Homo sapiens, UniProt P28222); test: Inhibition of 5HT1B receptor (unknown origin)
[2] = Drug uptake in gerbil brain at 0.3 mg/kg, ip after 36 mins; assay type: ADME, organism-based; parameters: dose 0.3 mg/kg, route intraperitoneal; conditions: gerbillinae, read-out: Drug uptake
In short: (§1)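 Gerbils given IP doses as a solution in 100% PEG-400. Brain and serum sampled 36 min post-injection, covering the time from dosing to the end of the behavioral test. Values are means (n = 3) with SD.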

[3] = target: T1, Substance-K receptor (Homo sapiens, UniProt P21452); test: Inhibition of NK2 receptor (unknown origin)
T1 sequence (P21452 whole entry): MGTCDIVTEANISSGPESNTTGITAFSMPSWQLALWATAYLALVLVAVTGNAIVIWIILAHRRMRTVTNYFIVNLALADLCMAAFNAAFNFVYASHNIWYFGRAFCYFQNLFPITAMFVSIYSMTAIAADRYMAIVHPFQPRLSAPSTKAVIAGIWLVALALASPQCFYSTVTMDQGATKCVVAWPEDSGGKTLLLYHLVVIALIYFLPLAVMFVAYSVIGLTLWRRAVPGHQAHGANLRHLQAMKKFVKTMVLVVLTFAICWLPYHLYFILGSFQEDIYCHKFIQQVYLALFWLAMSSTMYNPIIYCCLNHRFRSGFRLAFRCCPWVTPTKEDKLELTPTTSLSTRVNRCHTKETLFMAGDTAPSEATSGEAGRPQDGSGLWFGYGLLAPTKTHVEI

[4] = target: Sodium-dependent serotonin transporter (Homo sapiens, UniProt P31645); assay type: cell-based, HEK293
[5] = Drug uptake in gerbil serum at 30 mg/kg, ip after 36 mins; assay type: ADME, organism-based; parameters: dose 30 mg/kg, route intraperitoneal; conditions: gerbillinae, read-out: Drug uptake; in short: as §1
[6] = Drug uptake in gerbil brain at 3 mg/kg, ip after 36 mins; assay type: ADME, organism-based; parameters: dose 3 mg/kg, route intraperitoneal; conditions: gerbillinae, read-out: Drug uptake; in short: as §1
[7] = organism: Homo sapiens; test: Inhibition of Na+ channel (unknown origin) at 10 uM
In short: (§2)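 Screened at 10 µM in a commercial panel of over 70 receptors. Significance threshold set at ≥50% inhibition.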

[8] = Drug uptake in gerbil brain at 0.1 mg/kg, ip after 36 mins; assay type: ADME, organism-based; parameters: dose 0.1 mg/kg, route intraperitoneal; conditions: gerbillinae, read-out: Drug uptake; in short: as §1
[9] = organism: Homo sapiens; test: Inhibition of Ca2+ channel (unknown origin) at 10 uM; in short: as §2
[10] = Drug uptake in gerbil serum at 0.3 mg/kg, ip after 36 mins; assay type: ADME, organism-based; parameters: dose 0.3 mg/kg, route intraperitoneal; conditions: gerbillinae, read-out: Drug uptake; in short: as §1
[11] = Drug uptake in gerbil serum at 3 mg/kg, ip after 36 mins; assay type: ADME, organism-based; parameters: dose 3 mg/kg, route intraperitoneal; conditions: gerbillinae, read-out: Drug uptake; in short: as §1
[12] = target: T2, 5-hydroxytryptamine receptor 2B (Homo sapiens, UniProt P41595); conditions: 10 uM
[13] = target: T2, 5-hydroxytryptamine receptor 2B; test: Inhibition of 5HT2B receptor (unknown origin)

T2 sequence (P41595 whole entry): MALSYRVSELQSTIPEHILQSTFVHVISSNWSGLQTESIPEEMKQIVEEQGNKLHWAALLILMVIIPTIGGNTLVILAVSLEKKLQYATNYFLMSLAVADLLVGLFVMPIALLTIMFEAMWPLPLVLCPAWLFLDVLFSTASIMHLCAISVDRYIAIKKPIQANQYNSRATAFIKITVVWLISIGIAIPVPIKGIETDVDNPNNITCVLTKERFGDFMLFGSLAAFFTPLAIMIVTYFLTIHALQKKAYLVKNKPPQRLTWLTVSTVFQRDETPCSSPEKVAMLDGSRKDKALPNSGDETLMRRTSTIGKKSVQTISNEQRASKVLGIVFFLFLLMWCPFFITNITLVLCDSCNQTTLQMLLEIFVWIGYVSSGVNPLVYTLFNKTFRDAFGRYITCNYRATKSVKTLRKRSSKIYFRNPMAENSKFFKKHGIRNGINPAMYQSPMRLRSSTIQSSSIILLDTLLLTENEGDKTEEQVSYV
5-hydroxytryptamine receptor 1B, sequence (P28222 whole entry): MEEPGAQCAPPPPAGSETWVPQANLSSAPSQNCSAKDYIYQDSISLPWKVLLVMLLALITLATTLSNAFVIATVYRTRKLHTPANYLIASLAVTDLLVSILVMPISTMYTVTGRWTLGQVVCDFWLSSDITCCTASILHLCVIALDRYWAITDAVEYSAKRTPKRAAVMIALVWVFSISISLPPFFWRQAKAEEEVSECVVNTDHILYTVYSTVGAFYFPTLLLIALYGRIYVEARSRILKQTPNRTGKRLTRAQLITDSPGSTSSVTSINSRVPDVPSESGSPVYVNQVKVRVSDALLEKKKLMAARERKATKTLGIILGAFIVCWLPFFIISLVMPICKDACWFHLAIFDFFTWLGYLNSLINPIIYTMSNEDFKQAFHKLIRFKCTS
Sodium-dependent serotonin transporter, sequence (P31645 whole entry): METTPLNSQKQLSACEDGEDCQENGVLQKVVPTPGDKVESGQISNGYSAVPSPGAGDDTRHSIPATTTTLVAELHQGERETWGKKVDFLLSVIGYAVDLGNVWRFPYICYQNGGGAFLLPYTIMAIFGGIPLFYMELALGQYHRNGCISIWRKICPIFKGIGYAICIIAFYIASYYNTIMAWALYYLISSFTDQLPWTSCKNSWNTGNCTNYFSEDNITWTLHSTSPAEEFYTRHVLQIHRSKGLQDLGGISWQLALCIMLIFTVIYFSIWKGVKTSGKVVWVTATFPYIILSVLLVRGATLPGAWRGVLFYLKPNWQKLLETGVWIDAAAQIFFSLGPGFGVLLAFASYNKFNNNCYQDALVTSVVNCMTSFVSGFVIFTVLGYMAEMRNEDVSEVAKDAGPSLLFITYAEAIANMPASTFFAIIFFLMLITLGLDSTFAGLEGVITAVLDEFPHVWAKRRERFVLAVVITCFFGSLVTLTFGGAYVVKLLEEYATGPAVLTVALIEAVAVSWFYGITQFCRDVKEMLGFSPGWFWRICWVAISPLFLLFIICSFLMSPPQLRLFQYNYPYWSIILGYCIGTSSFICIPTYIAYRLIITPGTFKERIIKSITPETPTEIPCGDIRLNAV

- IC50 [1]: > 1000 nM
- concentration at 0.6 h [2]: 44 nM
- IC50 [3]: > 1000 nM
- IC50 [4]: 1 nM
- concentration at 0.6 h [5]: 2300 nM
- concentration at 0.6 h [6]: 880 nM
- inhibition [7]: Active
- concentration at 0.6 h [8]: 8.8 nM
- inhibition [9]: Active
- concentration at 0.6 h [10]: 12 nM
- concentration at 0.6 h [11]: 210 nM
- inhibition [12]: Active
- IC50 [13]: > 1000 nM
Structure (SMILES): FC(F)(F)c1cc(COCC2(c3ccccc3)CCNCC2)cc(C(F)(F)F)c1
